Experiments:
[1] = target: Human immunodeficiency virus type 1 reverse transcriptase (Human immunodeficiency virus 1) (UniProt Q72547); assay: Antiviral activity against wild type HIV1 reverse transcriptase
[2] = system: Human immunodeficiency virus 1 [K103N]; assay: Antiviral activity against HIV1 reverse transcriptase K103N mutant
[3] = system: Human immunodeficiency virus type 1 reverse transcriptase (Human immunodeficiency virus 1), Q72547 [Y181I]; assay: Antiviral activity against HIV1 reverse transcriptase Y181I mutant
[4] = system: Human immunodeficiency virus 1; assay: Antiviral activity against wild type HIV1 NL4-3 in MT4 cells after 5 days by MTT method; format: functional, organism-based; settings: Human immunodeficiency virus 1, NL4-3, MT4, 120 h
How it was run: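 MT-4 lymphoid cells, infected with HIV-1 or mock-infected (for cytotoxicity), held with a range of drug concentrations; viable cells scored at day 5 post-infection by tetrazolium (MTT) colorimetry.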

[5] = system: Human immunodeficiency virus 1; assay: Antiviral activity against HIV1 with reverse transcriptase K103N mutation in MT4 cells after 5 days by MTT method; format: functional, organism-based; settings: Human immunodeficiency virus 1, MT4, 120 h
How it was run: (§1)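 MT-4 cells from the NIH AIDS Reagent Program were infected with mutant HIV-1 (K103N or Y188L, from the MRC Centralised Facility) in the presence of graded drug concentrations. Mock-infected cells were used for cytotoxicity. Viable cells were counted by MTT colorimetry at day 5 post-infection.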

[6] = system: Human immunodeficiency virus 1; assay: Antiviral activity against HIV1 with reverse transcriptase Y181C mutation in MT4 cells after 5 days by MTT method; format: functional, organism-based; settings: Human immunodeficiency virus 1, MT4, 120 h
[7] = system: Human immunodeficiency virus 1; assay: Antiviral activity against HIV1 with reverse transcriptase Y188L mutation in MT4 cells after 5 days by MTT method; format: functional, organism-based; settings: Human immunodeficiency virus 1, MT4, 120 h; how it was run: as §1

| Compound | ID50 [1] | ID50 [2] | ID50 [3] | EC50 [4] | EC50 [5] | EC50 [6] | EC50 [7] |
| --- | --- | --- | --- | --- | --- | --- | --- |
| Cc1c(C(C)c2c(F)cccc2F)nc(SC/C=C/c2ccc(C#N)cc2)[nH]c1=O (stereo not given) | 161 nM | > 20000 nM | > 20000 nM | 140 nM | > 59100 nM | > 59100 nM | > 59100 nM |
| Cc1c(C(C)c2c(F)cccc2F)nc(SCc2ccc([N+](=O)[O-])cc2)[nH]c1=O (stereo not given) | 30 nM | 600 nM | > 20000 nM | 3.3 nM | 660 nM | 440 nM | 220 nM |
| Cc1c(Cc2ccc(C#N)cc2)nc(SCc2ccc([N+](=O)[O-])cc2)[nH]c1=O | > 20000 nM | > 20000 nM | > 20000 nM | > 26400 nM | > 26400 nM | > 26400 nM | > 26400 nM |
| COc1ccc(CCCSc2nc(C(C)c3c(Cl)cccc3Cl)c(C)c(=O)[nH]2)cc1 (stereo not given) | 9760 nM | > 20000 nM | > 20000 nM | 0.2 nM | 820 nM | 240 nM | 280 nM |
| CC(=O)Oc1ccc(CSc2nc(Cc3c(Cl)cccc3Cl)c(C)c(=O)[nH]2)cc1 | 85 nM | > 20000 nM | > 20000 nM | 127 nM | > 55700 nM | 8640 nM | > 55700 nM |
| COc1ccc(CCSc2nc(Cc3c(F)cccc3F)c(C)c(=O)[nH]2)cc1 | 29 nM | 3500 nM | > 20000 nM | 4.9 nM | 4130 nM | 6340 nM | 8530 nM |
| COc1ccc(CSc2nc(Cc3ccc(C#N)cc3)c(C)c(=O)[nH]2)cc1 | > 20000 nM | > 20000 nM | > 20000 nM | 20300 nM | > 66300 nM | > 66300 nM | > 66300 nM |
| CCc1c(Cc2c(Cl)cccc2Cl)nc(SCc2ccc(OC)cc2)[nH]c1=O | 32 nM | 7600 nM | > 20000 nM | 2.2 nM | 6990 nM | 830 nM | > 57500 nM |
| CCc1c(C(C)c2c(F)cccc2F)nc(SC/C=C/c2ccc([N+](=O)[O-])cc2)[nH]c1=O (stereo not given) | 9 nM | > 20000 nM | > 20000 nM | 0.4 nM | > 5750 nM | > 5750 nM | 1940 nM |
| Cc1c(Cc2ccc(C#N)cc2)nc(SCC(=O)c2ccccc2)[nH]c1=O | > 20000 nM | > 20000 nM | > 20000 nM | > 67200 nM | > 67200 nM | > 67200 nM | > 67200 nM |
| Cc1c(C(C)c2c(Cl)cccc2Cl)nc(SC/C=C/c2ccc([N+](=O)[O-])cc2)[nH]c1=O (stereo not given) | 102 nM | > 20000 nM | > 20000 nM | 480 nM | > 41000 nM | > 41000 nM | > 41000 nM |
| COc1ccc(C#CCSc2nc(Cc3c(Cl)cccc3Cl)c(C)c(=O)[nH]2)cc1 | 10 nM | > 20000 nM | > 20000 nM | 2470 nM | > 56200 nM |  | > 56200 nM |
| COc1ccc(COCCSc2nc(C(C)c3c(F)cccc3F)c(C)c(=O)[nH]2)cc1 (stereo not given) | 8.2 nM | 9940 nM | > 20000 nM | 1.1 nM | 920 nM | 650 nM | 320 nM |
| Cc1c(C(C)c2c(F)cccc2F)nc(SCc2ccc(C#N)cc2)[nH]c1=O (stereo not given) | 10 nM | 700 nM | > 20000 nM | 7.8 nM | 730 nM | 1550 nM | 680 nM |
| COc1ccc(CSc2nc(C(C)c3c(F)cccc3F)c(C)c(=O)[nH]2)cc1 (stereo not given) | 3 nM | 45000 nM | > 20000 nM | 0.025 nM | 550 nM | 300 nM | 950 nM |
| Cc1c(Cc2c(Cl)cccc2Cl)nc(SC/C=C/c2ccc([N+](=O)[O-])cc2)[nH]c1=O | 3810 nM | > 20000 nM | > 20000 nM | > 10800 nM | > 10800 nM | > 10800 nM | > 10800 nM |
| COc1ccc(/C=C/CSc2nc(Cc3c(F)cccc3F)c(C)c(=O)[nH]2)cc1 | 250 nM | > 20000 nM | > 20000 nM | 43 nM | > 3930 nM | > 3930 nM | > 3930 nM |
| CCc1c(Cc2c(Cl)cccc2Cl)nc(SCc2ccc([N+](=O)[O-])cc2)[nH]c1=O | 75 nM | > 20000 nM | > 20000 nM | 66.6 nM | > 55600 nM | 1580 nM | > 55600 nM |
| Cc1c(C(C)c2c(Cl)cccc2Cl)nc(SCc2ccc(C#N)cc2)[nH]c1=O (stereo not given) | 20 nM | > 20000 nM | > 20000 nM | 160 nM | 11600 nM |  |  |

— ChEMBL document CHEMBL1138362, “Dihydro-alkylthio-benzyl-oxopyrimidines as inhibitors of reverse transcriptase: synthesis and rationalization of the biological data on both wild-type enzyme and relevant clinical mutants” (J Med Chem, 2007)
